# Measured values as given in paper PMC5929363 (Radiology, 2017).
# What was measured:
# [1] = tested on: CCl4 mouse model of liver fibrosis; assay: Molecular MR imaging of liver fibrosis, CCl4 mouse model, 7.0 T; assay type: in vivo
# Outline: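 C57BL6 mice received i.p. CCl4 0.4 μL/g (1:5 in olive oil) twice weekly for 10 weeks; controls received olive oil. Mice were imaged at baseline and 1 week after the last dose at 7.0 T under 1–2% isoflurane, using ungated T1-weighted RARE (TE 4.5 ms, factor 8, TR 600 ms) before and up to 30 min after i.v. 10 μmol/kg. Liver–muscle ΔCNR was analysed as AUC and at the time of maximal difference between fitted exponential curves. Analysis was blinded.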
# [2] = In vivo plasma stability/metabolites by HPLC-ICP-MS; set-up: species or system rat; details: HPLC-ICP-MS of blood plasma
# Outline: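 Rat plasma sampled over 2 h after i.v. probe injection. HPLC/ICP-MS separated intact probe from any metabolites. Intact probe expressed as percentage of circulating gadolinium at each time point.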
# [3] = tested on: BDL rat model of liver fibrosis; assay: Molecular MR imaging of liver fibrosis, BDL rat model, 1.5 T; assay type: in vivo; details: for ΔCNR at 15 minutes post CM-101 / Area under the ΔCNR curve (AUC), liver vs muscle: 1.5 T
# Outline: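 Male CD rats underwent common bile duct ligation or sham surgery and were imaged at day 19. Imaging at 1.5 T under 1–2% isoflurane used respiratory-gated 3D inversion-recovery FLASH (TI 250 ms, TE 2.44 ms, effective TR ~1000 ms), before and up to 30 min after i.v. 10 μmol/kg. ΔCNR was liver-minus-muscle SNR, giving AUC and ΔCNR at the maximal diseased–control difference time. R1 maps (TI 50–1000 ms) were acquired pre and 30 min post and fitted voxelwise. Analysis was blinded.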
# Gd elimination route = assay type: in vivo; details: rat, 24-hour collection period, % of the Gd recovered
# [4] = Gd biodistribution in ex vivo rat tissue by ICP-MS
# Outline: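 Rats dosed i.v. with 10 μmol/kg probe. Tissues harvested ex vivo 1 and 14 days post-injection. Gadolinium measured by ICP-MS and expressed as % injected dose per gram of tissue.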
# [5] = Gd blood plasma clearance in rats; assay type: in vivo; details: rat, after 10 μmol/kg i.v., exponential decay fit, n=4/time point
# Outline: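 After i.v. probe injection, rat blood plasma sampled over 2 h (n = 4 per time point). Gadolinium quantified by HPLC/ICP-MS. Plasma concentration–time data fitted to exponential decay to give clearance half-life.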
# [6] = baseline mice, n=11, 10 μmol/kg i.v.
# [7] = sham rats, n=11, 10 μmol/kg i.v.
smiles,measurement,setting,value
CC(C)C[C@H](NC(=O)[C@@H]1CSSC[C@H](NC(=O)[C@H](Cc2c[nH]cn2)NC(=O)[C@H](Cc2c[nH]c3ccccc23)NC(=O)[C@H](CCCCNC(=O)CCC(C(=O)O)N2CCN(CC(=O)O)CCN(CC(=O)O)CCN(CC(=O)O)CC2)NC(=O)CNC(=O)CCC(C(=O)O)N2CCN(CC(=O)O)CCN(CC(=O)O)CCN(CC(=O)O)CC2)C(=O)N[C@@H]([C@@H](C)O)C(=O)N[C@@H]([C@@H](C)O)C(=O)N[C@@H](CCCCNC(=O)CCC(C(=O)O)N2CCN(CC(=O)O)CCN(CC(=O)O)CCN(CC(=O)O)CC2)C(=O)N[C@@H](Cc2ccccc2)C(=O)N2CCC[C@H]2C(=O)N[C@@H](Cc2c[nH]cn2)C(=O)N[C@@H](Cc2c[nH]cn2)C(=O)N[C@@H](Cc2ccc(O)cc2)C(=O)N1)C(=O)N[C@@H](Cc1ccc(O)cc1)C(=O)N[C@@H](Cc1ccc(-c2ccccc2)cc1)C(N)=O (stereo partly drawn) [CM-101],"Area under the ΔCNR curve (AUC), liver vs muscle","[1]; CCl4 treated mice (10 weeks), n=8, 10 μmol/kg i.v.",601±150
same,ΔCNR at 10 minutes post CM-101,"[1]; CCl4 treated mice, n=8, 10 μmol/kg i.v.",18.3±6.5
same,"Area under the ΔCNR curve (AUC), liver vs muscle",[1]; [6],163±54
same,ΔCNR at 10 minutes post CM-101,[1]; [6],5.2±1.0
same,Intact CM-101 as % of circulating Gd in plasma,[2]; 60 – 120 minutes post injection,about 50%
same,Intact CM-101 as % of circulating Gd in plasma,[2]; 3 minutes post injection,97%
same,Intact CM-101 as % of circulating Gd in plasma,[2]; 15 minutes post injection,77%
same,ΔCNR at 15 minutes post CM-101,"[3]; BDL rats, n=8, 10 μmol/kg i.v.",13.6±3.2
same,Change in liver R1 relaxation rate (ΔR1) 30 minutes post CM-101 injection,"[3]; BDL rats, n=8, 1.5 T",0.50 ± 0.23 s⁻¹
same,"Area under the ΔCNR curve (AUC), liver vs muscle","[3]; BDL rats, n=8, 19 days post procedure, 10 μmol/kg i.v.",73.1±17.1
same,"Area under the ΔCNR curve (AUC), liver vs muscle",[3]; [7],23.2±15.2
same,ΔCNR at 15 minutes post CM-101,[3]; [7],5.7±4.2
same,Change in liver R1 relaxation rate (ΔR1) 30 minutes post CM-101 injection,"[3]; sham rats, n=11, 1.5 T",0.15 ± 0.14 s⁻¹
same,Gd recovered found in the feces,Gd elimination route,0.8%
same,Gd recovered found in the urine,Gd elimination route,99.2%
same,Fold drop of tissue Gd levels from 24-hours to 14 days,[4]; rat tissues,about 10 fold
same,Tissue Gd levels at 24-hours (upper bound over all tissues),"[4]; rat, all tissues, 24 hours after CM-101 injection",< 3.9±0.6 %ID/g
same,"Gd (% ID/g) @ 24-hours, Bone","[4]; rat, bone, 24 hours after 10 μmol/kg i.v., ICP-MS, n=7",0.07±0.02 % ID/g
same,"Gd (% ID/g) @ 14-days, Bone","[4]; rat, bone, 14 days after 10 μmol/kg i.v., ICP-MS, n=8",0.01 % ID/g
same,"Gd (% ID/g) @ 14-days, Kidney","[4]; rat, kidney, 14 days after 10 μmol/kg i.v., ICP-MS, n=8",0.33±0.12 % ID/g
same,Gd blood plasma clearance half-life t1/2,[5],6.8 ± 2.4 min
